This assay has as its system HEK293. The assay can be described thus: Inhibition of Wnt/beta-catenin (unknown origin) signaling pathway expressed in HEK293 cells assessed as inhibition of TCF4 transcriptional activity at 5 to 40 uM after 24 hrs by TOPflash reporter gene assay. Format: cell-based. The note with it: Homo sapiens. In a few lines: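 HEK293 cells seeded at 1.5 × 10^4 per well and cotransfected (Lipofectamine 2000) with TOPflash luciferase reporter 0.1 μg, Renilla 0.005 μg for normalization, pcDNA β-catenin 0.02 μg and TCF4 expression vector 0.004 μg to activate Wnt; 24 h later treated with compound or solvent for 24 h; dual luciferase read-out, Renilla-normalized, relative to vehicle; triplicate.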

SMILES strings stand for the structures. Calls of active or inactive are those of the source. The calls are words filed in the database; no cut-off is given here.

Turning to `O=C/C=C/c1ccccc1`, the inhibition result is “Active”.

The record behind these values is ChEMBL document CHEMBL2406979, “Antitumor activity of 2-hydroxycinnamaldehyde for human colon cancer cells through suppression of β-catenin signaling” (J Nat Prod, 2013).
